The RNAGym collection of RNA variant scans (doi:10.1126/science.aae0568)
Fewer inactive variants are shown than the library holds.

B1: tRNA (parent)
chain: GUUCCGUUGGCGUAAUGGUAACGCGUCUCCCUCCUAAGGAGAAGACUGCGGGUUCGAGUCCCGUACGGAACG

Variants of: B1
Assay: yeast fitness relative to wild type (ratio to wild type); higher = fitter; tRNA-Arg(CCU), competitive growth, 37 C, YPD
Summary of the method: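 A pool of Saccharomyces cerevisiae strains, each with a tRNA-Arg(CCU) gene variant at the native genomic locus, was competed in YPD at 37°C for 24 hours across six parallel replicates. The variants had been chemically synthesised at a 3% per-site mutation rate over 69 sites, and gene amplicons before and after competition were read by 100-nucleotide paired-end sequencing. Darwinian fitness relative to wild type rested on changes in genotype frequencies. Genotypes required ≥ 100 starting reads, and estimates < 0.5 were set to 0.5.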

| Variant | yeast fitness |
| --- | --- |
| U8C A14U C22G C30U | 0.581 |
| U8C A14U C22G C30U A57C C61A G67A | ≤ 0.5 |
| U8C A14U C22G C30U U54C | ≤ 0.5 |
| U8C A14U C30A C61U C62A A70G | 0.532 |
| U8C A14U C30A C66U A70G | 0.546 |
| U8C A14U G48C A70C | ≤ 0.5 |
| U8C A15C | 0.848 |
| U8C A15C A21U | ≤ 0.5 |
| U8C A15C A45C | 0.674 |
| U8C A15C A57G A69C | ≤ 0.5 |
| U8C A15C C27U A45C | ≤ 0.5 |
| U8C A15C C31A | ≤ 0.5 |
| U8C A15C C34U A57C | ≤ 0.5 |
| U8C A15C G41A G52C | ≤ 0.5 |
| U8C A15C U32C | ≤ 0.5 |
| U8C A15C U32C A69C | ≤ 0.5 |
| U8C A15C U32C C61U A65U C66U | ≤ 0.5 |
| U8C A15G G25C A45U | 0.684 |
| U8C A15G U19A C29A A36G G51A | ≤ 0.5 |
| U8C A15U A20C G23A G50C | ≤ 0.5 |
| U8C A15U C22U A40C G48C U54C C62U | 0.557 |
| U8C A15U G38C G39A A43C C60G A65C | ≤ 0.5 |
| U8C A15U U16A U26A G58A | ≤ 0.5 |
| U8C A15U U28A C33G | ≤ 0.5 |

| Variant | yeast fitness |
| --- | --- |
| U8C A20C G51A | ≤ 0.5 |
| U8C A20G A65G G68A | ≤ 0.5 |
| U8C A20G C33A G44A C61U | ≤ 0.5 |
| U8C A20G C34G A37G G44A | 0.627 |
| U8C A20G C34G C66U | 0.696 |
| U8C A20G C61G | ≤ 0.5 |
| U8C A20G C66U | 0.624 |
| U8C A20U A21U U26G C31A U53A A69C | ≤ 0.5 |
| U8C A20U A57G | ≤ 0.5 |
| U8C A20U C29U C30G A37G G44A | ≤ 0.5 |
| U8C A21C C27U C49U G58C C61A A65U | ≤ 0.5 |
| U8C A21G A42G | 0.675 |
| U8C A21G A69C | 0.761 |
| U8C A21G A70G | 0.747 |
| U8C A21U C24A | ≤ 0.5 |
| U8C A21U C34A A40C G68C | ≤ 0.5 |
| U8C A21U G67C A69U | ≤ 0.5 |
| U8C A21U U32A C49U C55U | ≤ 0.5 |
| U8C A21U U53G A57C | ≤ 0.5 |
| U8C A36G | 0.865 |
| U8C A36U G38A G68C | ≤ 0.5 |
| U8C A37C | 0.892 |
| U8C A40C C55G | ≤ 0.5 |
| U8C A40C C62G | ≤ 0.5 |

| Variant | yeast fitness |
| --- | --- |
| U8C A40G C55U A65C | ≤ 0.5 |
| U8C A42G A70C | ≤ 0.5 |
| U8C A42G C49G C62A | ≤ 0.5 |
| U8C A42G G51U A57U | ≤ 0.5 |
| U8C A42G G68A | 0.63 |
| U8C A42U | 0.791 |
| U8C A42U A70G | 0.729 |
| U8C A42U C62A C66U | ≤ 0.5 |
| U8C A42U C62U A65C | 0.534 |
| U8C A43C | 0.939 |
| U8C A43C C49G | 0.597 |
| U8C A43C C49G C61A | 0.693 |
| U8C A43U G50C | ≤ 0.5 |
| U8C A45C C46U | 0.716 |
| U8C A45C C66U | 0.626 |
| U8C A45G | 0.906 |
| U8C A45U A65U | 0.709 |
| U8C A45U C49U | 0.714 |
| U8C A45U U59C | 0.57 |
| U8C A57C | 0.599 |
| U8C A57G | 0.856 |
| U8C A57G C66U | 0.704 |
| U8C A57U | 0.788 |
| U8C A57U C61U | 0.536 |

| Variant | yeast fitness |
| --- | --- |
| U8C A65C | 0.964 |
| U8C A65G | 0.929 |
| U8C A65U A69C | 0.615 |
| U8C A69C | 0.991 |
| U8C A69U | 0.933 |
| U8C A70C | 0.922 |
| U8C C11A | 0.698 |
| U8C C11A A20U C66U | ≤ 0.5 |
| U8C C11A C30A | ≤ 0.5 |
| U8C C11A C66G | ≤ 0.5 |
| U8C C11A G18C C27G | ≤ 0.5 |
| U8C C11G | 0.686 |
| U8C C11G C46U | ≤ 0.5 |
| U8C C11G G58U | ≤ 0.5 |
| U8C C11G G63A C66G | ≤ 0.5 |
| U8C C11U | 1.02 |
| U8C C11U A21G | 0.7 |
| U8C C11U C27A C30G C46U U47A | 0.603 |
| U8C C11U C34G | ≤ 0.5 |
| U8C C11U C46U C49A | ≤ 0.5 |
| U8C C11U G17C C31A A65C | ≤ 0.5 |
| U8C C11U U16C C46U C49A | 0.573 |
| U8C C22A | 0.932 |
| U8C C22A A36C G63A G67C | ≤ 0.5 |

| Variant | yeast fitness |
| --- | --- |
| U8C C22A U53A | ≤ 0.5 |
| U8C C22A U64A G68C | ≤ 0.5 |
| U8C C22G C27U C49U U64C | ≤ 0.5 |
| U8C C22G C49U U64C | 0.679 |
| U8C C22G C55G | ≤ 0.5 |
| U8C C22G U47C U53G | ≤ 0.5 |
| U8C C22G U54A U59A C61U | ≤ 0.5 |
| U8C C22U | 0.768 |
| U8C C22U A69C | 0.505 |
| U8C C22U C27U G58C | ≤ 0.5 |
| U8C C22U C29U | ≤ 0.5 |
| U8C C22U C30U C33U A45C | ≤ 0.5 |
| U8C C22U C31U C60A | ≤ 0.5 |
| U8C C22U C34A | 0.952 |
| U8C C22U G58C | ≤ 0.5 |
| U8C C22U U53A | ≤ 0.5 |
| U8C C24A | 0.616 |
| U8C C24A C46G G63A | 0.597 |
| U8C C24G C29A A43U G68C | ≤ 0.5 |
| U8C C24G C55A | ≤ 0.5 |
| U8C C24U A42C G50U | 0.674 |
| U8C C24U A45U | 0.608 |
| U8C C24U U26A | 0.607 |
| U8C C27A | 0.791 |

| Variant | yeast fitness |
| --- | --- |
| U8C C27A A40G C46G C62G | ≤ 0.5 |
| U8C C27A A42C | 0.532 |
| U8C C27G | 0.647 |
| U8C C27G C29A A70G | ≤ 0.5 |
| U8C C27G G39C | ≤ 0.5 |
| U8C C27U | 0.792 |
| U8C C27U A40G G44A C62A | ≤ 0.5 |
| U8C C27U A42U | 0.552 |
| U8C C27U C31A | 0.56 |
| U8C C27U C31A C55A G56A | 0.579 |
| U8C C27U C31A C55A G56A A65G | ≤ 0.5 |
| U8C C27U C34G | ≤ 0.5 |
| U8C C27U C62U | 0.736 |
| U8C C27U U28G C33G A36G | ≤ 0.5 |
| U8C C27U U32A C66U G67C | ≤ 0.5 |
| U8C C29A | 0.664 |
| U8C C29A A37G | 0.616 |
| U8C C29A A65C C66G | ≤ 0.5 |
| U8C C29A C34G A36G A37G A40C U47A U64C | ≤ 0.5 |
| U8C C29A C34G A36G A40C G41A U47A U64C | ≤ 0.5 |
| U8C C29G A37G G67C | 0.573 |
| U8C C29G U35G C61U | ≤ 0.5 |
| U8C C29U | 0.937 |
| U8C C29U U35G C62U | ≤ 0.5 |

| Variant | yeast fitness |
| --- | --- |
| U8C C30A | 0.948 |
| U8C C30A C31U U54C | ≤ 0.5 |
| U8C C30G | 0.674 |
| U8C C30G C31G C55U | ≤ 0.5 |
| U8C C30G C31G C66U | ≤ 0.5 |
| U8C C30G C31G U54C C61G | ≤ 0.5 |
| U8C C30G C33G | ≤ 0.5 |
| U8C C30G C46A U47G C49A G52A G58C U64G A65G | ≤ 0.5 |
| U8C C30G C49A G68A | ≤ 0.5 |
| U8C C30U | 0.935 |
| U8C C31A A42G A43G G68C | 0.559 |
| U8C C31G A45G C62G | ≤ 0.5 |
| U8C C31U | 1.07 |
| U8C C33A C55G A69C | ≤ 0.5 |
| U8C C33U | 0.728 |
| U8C C33U A36C A43G A57U | ≤ 0.5 |
| U8C C33U A70U | ≤ 0.5 |
| U8C C34A C61G G68C | ≤ 0.5 |
| U8C C34G | 0.574 |
| U8C C34G G58C C62U | ≤ 0.5 |
| U8C C46A | 1.01 |
| U8C C46A G50C | 0.567 |
| U8C C46G G67A | 0.674 |
